Measured values as given in ChEMBL document CHEMBL5696442, “Discovery of type II inhibitors of TGFβ-activated kinase 1 (TAK1) and mitogen-activated protein kinase kinase kinase kinase 2 (MAP4K2)” (J Med Chem, 2015).

Tests used:
[1] = target: Proto-oncogene tyrosine-protein kinase Src (Homo sapiens, UniProt P12931); assay: Inhibition of SRC ACT labeling site in human A-375 cells at 0.5 uM by KiNativ Profiling analysis relative to control; assay type: cell-based
[2] = target: Tyrosine-protein kinase JAK1 (Homo sapiens) (UniProt P23458); assay: Inhibition of JAK1 domain2 Lys1 labeling site in human A-375 cells at 5 uM by KiNativ Profiling analysis relative to control; assay type: cell-based
[3] = target: Phosphatidylinositol 4-kinase beta (Homo sapiens) (UniProt Q9UBF8); assay: Inhibition of PI4KB ATP labeling site harbouring VPHTQAVVLNSKDK in human A-375 cells at 5 uM by KiNativ Profiling analysis relative to control; assay type: cell-based
Phosphatidylinositol 4-kinase beta (Homo sapiens), sequence (Q9UBF8 2-816 limits assumed): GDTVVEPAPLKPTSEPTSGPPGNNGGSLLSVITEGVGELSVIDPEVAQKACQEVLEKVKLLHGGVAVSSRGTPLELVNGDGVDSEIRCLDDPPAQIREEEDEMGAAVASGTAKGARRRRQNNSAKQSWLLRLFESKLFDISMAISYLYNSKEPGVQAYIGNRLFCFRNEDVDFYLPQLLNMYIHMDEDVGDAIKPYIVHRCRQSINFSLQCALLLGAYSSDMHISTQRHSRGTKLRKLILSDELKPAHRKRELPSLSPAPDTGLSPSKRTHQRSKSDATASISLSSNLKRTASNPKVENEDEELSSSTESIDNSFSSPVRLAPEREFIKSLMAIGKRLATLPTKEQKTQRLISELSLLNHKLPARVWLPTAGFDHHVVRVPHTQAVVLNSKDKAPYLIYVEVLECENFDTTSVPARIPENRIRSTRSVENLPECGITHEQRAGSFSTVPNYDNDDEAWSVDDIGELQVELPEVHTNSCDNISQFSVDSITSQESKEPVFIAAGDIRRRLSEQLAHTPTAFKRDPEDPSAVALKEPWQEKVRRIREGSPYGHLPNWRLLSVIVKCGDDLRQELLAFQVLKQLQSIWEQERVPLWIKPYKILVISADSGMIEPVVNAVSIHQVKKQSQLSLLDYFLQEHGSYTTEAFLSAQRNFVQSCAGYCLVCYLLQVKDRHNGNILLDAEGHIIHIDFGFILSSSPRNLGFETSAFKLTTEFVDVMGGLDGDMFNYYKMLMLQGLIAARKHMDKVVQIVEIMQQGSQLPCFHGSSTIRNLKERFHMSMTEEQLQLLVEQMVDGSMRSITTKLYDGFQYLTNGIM

[4] = target: Cyclin-dependent kinase 2 (Homo sapiens) (UniProt P24941); assay: Inhibition of CDK2 Lys2 labeling site in human A-375 cells at 0.5 uM by KiNativ Profiling analysis relative to control; assay type: cell-based
How it was run: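 Live A375 melanoma cells were treated with compound at 5 or 0.5 μM. The cells were then lysed, and the lysates were labeled with a lysine-reactive ATP or ADP-biotin acyl probe (KiNativ). Inhibition is the compound's protection of each kinase labeling-site peptide from probe labeling, relative to untreated control.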

[5] = target: Tyrosine-protein kinase Fer (Homo sapiens, UniProt P16591); assay: Inhibition of FER Lys1 labeling site harbouring TSVAVKTCKEDLPQELKin human A-375 cells at 0.5 uM by KiNativ Profiling analysis relative to control; assay type: cell-based
Tyrosine-protein kinase Fer, sequence (P16591 whole entry, looked up): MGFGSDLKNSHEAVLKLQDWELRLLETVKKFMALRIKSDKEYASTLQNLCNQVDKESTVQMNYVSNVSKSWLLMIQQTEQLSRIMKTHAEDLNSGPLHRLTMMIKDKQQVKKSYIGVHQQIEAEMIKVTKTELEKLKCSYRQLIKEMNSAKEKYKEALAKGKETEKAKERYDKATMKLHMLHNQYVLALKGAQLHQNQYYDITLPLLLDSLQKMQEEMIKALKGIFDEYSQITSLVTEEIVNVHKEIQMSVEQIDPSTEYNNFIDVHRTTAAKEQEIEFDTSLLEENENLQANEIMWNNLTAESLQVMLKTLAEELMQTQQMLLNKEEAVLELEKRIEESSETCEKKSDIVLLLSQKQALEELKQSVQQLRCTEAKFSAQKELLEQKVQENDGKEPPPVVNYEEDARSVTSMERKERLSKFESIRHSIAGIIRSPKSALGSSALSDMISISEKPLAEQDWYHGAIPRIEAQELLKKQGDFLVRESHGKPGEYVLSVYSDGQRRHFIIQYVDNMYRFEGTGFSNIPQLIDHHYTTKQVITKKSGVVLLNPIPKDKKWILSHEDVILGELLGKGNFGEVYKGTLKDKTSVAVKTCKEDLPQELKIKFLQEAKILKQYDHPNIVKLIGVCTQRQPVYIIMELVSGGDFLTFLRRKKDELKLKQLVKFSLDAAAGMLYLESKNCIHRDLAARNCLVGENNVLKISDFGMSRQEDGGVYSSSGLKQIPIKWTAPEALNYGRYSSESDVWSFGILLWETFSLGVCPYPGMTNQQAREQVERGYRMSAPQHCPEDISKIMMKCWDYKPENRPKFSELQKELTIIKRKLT

[6] = target: Dual specificity mitogen-activated protein kinase kinase 1 (Homo sapiens) (UniProt Q02750); assay: Inhibition of MAP2K1 Lys1 labeling site in human A-375 cells at 0.5 uM by KiNativ Profiling analysis relative to control; assay type: cell-based
[7] = target: T1, Dual specificity mitogen-activated protein kinase kinase 5 (Homo sapiens) (UniProt Q13163); assay: Inhibition of MAP2K5 Lys2 labeling site in human A-375 cells at 0.5 uM by KiNativ Profiling analysis relative to control; assay type: cell-based
T1 sequence (whole entry): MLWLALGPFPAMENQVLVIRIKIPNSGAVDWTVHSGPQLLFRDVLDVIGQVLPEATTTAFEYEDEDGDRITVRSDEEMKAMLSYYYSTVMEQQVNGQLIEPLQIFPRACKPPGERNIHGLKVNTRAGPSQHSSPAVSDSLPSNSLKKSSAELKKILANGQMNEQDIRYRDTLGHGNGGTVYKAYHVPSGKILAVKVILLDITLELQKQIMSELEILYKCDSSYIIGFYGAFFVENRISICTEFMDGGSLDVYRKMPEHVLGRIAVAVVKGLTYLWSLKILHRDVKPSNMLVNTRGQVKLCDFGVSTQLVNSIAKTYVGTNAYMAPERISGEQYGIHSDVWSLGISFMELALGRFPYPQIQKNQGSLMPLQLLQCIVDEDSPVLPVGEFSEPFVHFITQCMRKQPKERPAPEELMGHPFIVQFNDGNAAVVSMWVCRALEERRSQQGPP

[8] = target: Ribosomal protein S6 kinase alpha-1 (Homo sapiens) (UniProt Q15418); assay: Inhibition of RSK1 domain2 Lys2 labeling site in human A-375 cells at 0.5 uM by KiNativ Profiling analysis relative to control; assay type: cell-based
Ribosomal protein S6 kinase alpha-1 (Homo sapiens), sequence (Q15418 whole entry, the tested form may be a part): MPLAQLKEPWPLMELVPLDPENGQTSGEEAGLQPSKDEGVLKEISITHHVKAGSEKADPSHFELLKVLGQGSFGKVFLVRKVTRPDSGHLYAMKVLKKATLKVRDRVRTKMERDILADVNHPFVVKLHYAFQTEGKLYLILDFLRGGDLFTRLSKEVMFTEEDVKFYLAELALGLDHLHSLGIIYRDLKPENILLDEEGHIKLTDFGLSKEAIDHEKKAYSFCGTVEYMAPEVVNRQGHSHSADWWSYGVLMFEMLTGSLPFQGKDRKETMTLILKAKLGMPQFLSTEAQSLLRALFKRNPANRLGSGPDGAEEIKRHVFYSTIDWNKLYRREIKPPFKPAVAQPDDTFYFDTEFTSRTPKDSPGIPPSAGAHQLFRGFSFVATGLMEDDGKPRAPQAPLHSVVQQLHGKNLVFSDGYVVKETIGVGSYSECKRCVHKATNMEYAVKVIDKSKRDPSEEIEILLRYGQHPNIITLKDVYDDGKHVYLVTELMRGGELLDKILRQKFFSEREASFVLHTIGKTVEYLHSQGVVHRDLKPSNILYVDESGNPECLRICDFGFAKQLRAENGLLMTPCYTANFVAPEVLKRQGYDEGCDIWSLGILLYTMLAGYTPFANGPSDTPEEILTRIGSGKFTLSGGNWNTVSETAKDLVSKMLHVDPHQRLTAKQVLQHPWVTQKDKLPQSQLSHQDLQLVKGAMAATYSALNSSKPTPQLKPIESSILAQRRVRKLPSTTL
How it was run: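 Live A375 melanoma cells treated with compound at 5 or 0.5 μM, then lysed. Lysate kinases were labeled with a lysine-reactive ATP or ADP-biotin probe. Inhibition was read as protection of labeling sites from the probe.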

[9] = target: T2, Serine/threonine-protein kinase TBK1 (Homo sapiens) (UniProt Q9UHD2); assay: Inhibition of TBK1 Lys1 labeling site in human A-375 cells at 0.5 uM by KiNativ Profiling analysis relative to control; assay type: cell-based
T2 sequence (whole entry): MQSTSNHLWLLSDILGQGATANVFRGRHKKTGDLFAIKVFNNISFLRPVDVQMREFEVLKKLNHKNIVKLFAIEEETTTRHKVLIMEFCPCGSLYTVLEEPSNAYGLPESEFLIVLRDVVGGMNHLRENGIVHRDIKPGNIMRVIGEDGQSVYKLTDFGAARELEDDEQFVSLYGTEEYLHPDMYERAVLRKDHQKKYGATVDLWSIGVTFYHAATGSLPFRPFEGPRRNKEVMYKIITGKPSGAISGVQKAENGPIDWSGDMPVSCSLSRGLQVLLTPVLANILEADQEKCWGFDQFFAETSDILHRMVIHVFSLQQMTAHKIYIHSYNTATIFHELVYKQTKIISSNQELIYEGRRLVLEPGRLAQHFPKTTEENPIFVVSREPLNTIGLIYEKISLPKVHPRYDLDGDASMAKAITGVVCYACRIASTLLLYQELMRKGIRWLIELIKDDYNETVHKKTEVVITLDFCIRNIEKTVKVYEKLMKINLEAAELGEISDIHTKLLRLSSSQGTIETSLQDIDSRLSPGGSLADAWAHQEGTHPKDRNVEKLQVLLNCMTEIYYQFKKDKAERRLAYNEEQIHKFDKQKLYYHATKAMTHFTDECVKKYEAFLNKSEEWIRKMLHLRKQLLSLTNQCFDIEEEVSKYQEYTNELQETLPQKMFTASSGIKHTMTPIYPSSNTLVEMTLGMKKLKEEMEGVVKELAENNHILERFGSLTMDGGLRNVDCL

[10] = target: Serine/threonine-protein kinase WNK1 (Homo sapiens) (UniProt Q9H4A3); assay: Inhibition of Wnk1 Lys2 labeling site in human A-375 cells at 0.5 uM by KiNativ Profiling analysis relative to control; assay type: cell-based
Serine/threonine-protein kinase WNK1 (Homo sapiens), sequence (Q9H4A3 whole entry, looked up): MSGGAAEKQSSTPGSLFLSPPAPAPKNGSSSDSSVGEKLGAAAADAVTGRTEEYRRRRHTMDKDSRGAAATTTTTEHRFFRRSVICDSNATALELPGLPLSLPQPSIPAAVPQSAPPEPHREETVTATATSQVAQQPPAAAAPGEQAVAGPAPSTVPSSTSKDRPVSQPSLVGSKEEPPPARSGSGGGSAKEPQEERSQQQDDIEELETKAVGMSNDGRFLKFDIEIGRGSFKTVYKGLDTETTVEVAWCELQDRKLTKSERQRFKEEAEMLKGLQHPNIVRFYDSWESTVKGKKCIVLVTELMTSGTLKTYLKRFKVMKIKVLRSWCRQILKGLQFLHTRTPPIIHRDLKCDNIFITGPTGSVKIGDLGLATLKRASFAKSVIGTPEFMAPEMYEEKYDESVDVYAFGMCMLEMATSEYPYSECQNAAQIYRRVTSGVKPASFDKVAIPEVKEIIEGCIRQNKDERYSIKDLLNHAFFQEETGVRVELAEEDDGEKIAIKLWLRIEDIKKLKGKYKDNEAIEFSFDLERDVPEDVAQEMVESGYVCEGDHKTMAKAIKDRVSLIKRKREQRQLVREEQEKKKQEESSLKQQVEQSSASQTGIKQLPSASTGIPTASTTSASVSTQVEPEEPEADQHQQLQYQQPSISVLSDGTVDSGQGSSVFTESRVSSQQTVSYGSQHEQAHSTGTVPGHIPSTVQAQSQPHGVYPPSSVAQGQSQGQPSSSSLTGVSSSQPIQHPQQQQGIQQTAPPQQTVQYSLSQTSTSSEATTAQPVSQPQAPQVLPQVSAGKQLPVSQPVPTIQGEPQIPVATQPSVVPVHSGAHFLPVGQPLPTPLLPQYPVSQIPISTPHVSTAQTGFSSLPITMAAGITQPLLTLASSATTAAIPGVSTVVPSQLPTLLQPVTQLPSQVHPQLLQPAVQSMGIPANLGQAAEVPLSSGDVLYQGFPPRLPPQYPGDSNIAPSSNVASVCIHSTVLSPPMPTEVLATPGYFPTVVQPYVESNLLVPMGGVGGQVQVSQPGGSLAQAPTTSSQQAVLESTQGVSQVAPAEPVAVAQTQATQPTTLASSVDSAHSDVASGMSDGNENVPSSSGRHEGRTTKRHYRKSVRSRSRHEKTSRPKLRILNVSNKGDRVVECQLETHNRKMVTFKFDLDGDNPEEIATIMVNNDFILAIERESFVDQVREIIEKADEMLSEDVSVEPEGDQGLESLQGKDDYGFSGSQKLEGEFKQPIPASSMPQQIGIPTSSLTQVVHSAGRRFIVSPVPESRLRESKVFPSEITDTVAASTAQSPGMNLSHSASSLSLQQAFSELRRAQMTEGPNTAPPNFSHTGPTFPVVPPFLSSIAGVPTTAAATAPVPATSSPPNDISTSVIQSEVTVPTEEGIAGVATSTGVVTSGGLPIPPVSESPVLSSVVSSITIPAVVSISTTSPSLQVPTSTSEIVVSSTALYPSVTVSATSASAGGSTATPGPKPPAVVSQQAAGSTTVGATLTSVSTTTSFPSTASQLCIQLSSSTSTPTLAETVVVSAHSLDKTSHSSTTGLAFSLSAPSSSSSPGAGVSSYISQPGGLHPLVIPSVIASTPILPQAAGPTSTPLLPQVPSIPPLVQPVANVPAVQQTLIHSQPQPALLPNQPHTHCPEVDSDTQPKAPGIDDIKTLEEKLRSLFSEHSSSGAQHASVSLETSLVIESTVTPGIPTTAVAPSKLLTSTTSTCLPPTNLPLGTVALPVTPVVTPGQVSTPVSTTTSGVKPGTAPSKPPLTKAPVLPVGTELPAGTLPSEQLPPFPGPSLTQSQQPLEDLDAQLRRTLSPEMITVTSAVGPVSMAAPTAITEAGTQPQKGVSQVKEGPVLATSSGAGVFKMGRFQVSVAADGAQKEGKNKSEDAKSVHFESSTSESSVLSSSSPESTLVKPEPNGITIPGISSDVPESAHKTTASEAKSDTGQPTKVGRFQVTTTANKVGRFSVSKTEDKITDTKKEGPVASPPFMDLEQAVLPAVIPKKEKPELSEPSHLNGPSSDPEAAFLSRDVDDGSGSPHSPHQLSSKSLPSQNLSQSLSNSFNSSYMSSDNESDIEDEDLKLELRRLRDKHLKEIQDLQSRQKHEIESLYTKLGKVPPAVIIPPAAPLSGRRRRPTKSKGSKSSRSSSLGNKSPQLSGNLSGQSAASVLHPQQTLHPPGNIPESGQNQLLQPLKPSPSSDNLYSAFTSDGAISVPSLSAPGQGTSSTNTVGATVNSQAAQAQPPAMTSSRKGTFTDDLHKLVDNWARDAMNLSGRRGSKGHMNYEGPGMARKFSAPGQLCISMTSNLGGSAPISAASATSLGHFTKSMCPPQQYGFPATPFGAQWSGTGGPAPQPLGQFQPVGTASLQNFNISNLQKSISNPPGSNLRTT

[11] = target: RAC-beta serine/threonine-protein kinase (Homo sapiens) (UniProt P31751); assay: Inhibition of AKT2 ATP Loop labeling site in human A-375 cells at 0.05 uM by KiNativ Profiling analysis relative to control; assay type: cell-based
[12] = target: Interleukin-1 receptor-associated kinase 1 (Homo sapiens) (UniProt P51617); assay: Inhibition of IRAK1 Lys2 labeling site in human A-375 cells at 0.05 uM by KiNativ Profiling analysis relative to control; assay type: cell-based
[13] = target: Serine/threonine-protein kinase MARK2 (Homo sapiens) (UniProt Q7KZI7); assay: Inhibition of MARK2 Lys2 labeling site harbouring DLKAENLLLDADMNIK in human A-375 cells at 0.05 uM by KiNativ Profiling analysis relative to control; assay type: cell-based
[14] = Inhibition of p70S6K ATP Loop labeling site harbouring DLKPENIMLNHQGHVK in human A-375 cells at 0.05 uM by KiNativ Profiling analysis relative to control; conditions: condition cancer
[15] = target: Serine/threonine-protein kinase WNK1 (Homo sapiens) (UniProt Q9H4A3); assay: Inhibition of Wnk1 ATP Loop labeling site in human A-375 cells at 0.05 uM by KiNativ Profiling analysis relative to control; assay type: cell-based
[16] = target: Serine/threonine-protein kinase WNK4 (Homo sapiens) (UniProt Q96J92); assay: Inhibition of Wnk4 ACT labeling site in human A-375 cells at 0.05 uM by KiNativ Profiling analysis relative to control; assay type: cell-based
[17] = target: Mitogen-activated protein kinase kinase kinase 20 (Homo sapiens, UniProt Q9NYL2); assay: Inhibition of ZAK Lys1 labeling site in human A-375 cells at 0.05 uM by KiNativ Profiling analysis relative to control; assay type: cell-based

SMILES | inhibition [1] [%] | inhibition [2] [%] | inhibition [3] [%] | inhibition [4] [%] | inhibition [5] [%] | inhibition [6] [%] | inhibition [7] [%] | inhibition [8] [%] | inhibition [9] [%] | inhibition [10] [%] | inhibition [11] [%] | inhibition [12] [%] | inhibition [13] [%] | inhibition at 0.05 µM [14] [%] | inhibition [15] [%] | inhibition [16] [%] | inhibition [17] [%]
CCN1CCN(Cc2ccc(NC(=O)c3ccc(C)c(Oc4ccnc5[nH]ccc45)c3)cc2C(F)(F)F)CC1 | 36.5 | 97.6 | -5.8 | 4.5 | 88.5 | -3.5 | 16.2 | 3 | 17.1 | -3 | -3.9 | 14.2 | 19.5 | 18.9 | 2.4 | 10.3 | 74.1
CCN1CCN(Cc2ccc(NC(=O)c3ccc(C)c(/C=C/c4cnc5[nH]ccc5c4OC)c3)cc2C(F)(F)F)CC1 | 72.6 | 73.4 | -6.8 | 19.4 | 23.3 | 4.4 | 26.1 | 1.6 | 28.7 | 7.9 | 20.9 | -9.4 | 11.6 | -14.4 | 5 | 10.1 | 80.5
